Experimental data taken from ChEMBL document CHEMBL1275327, “Synthesis and biological activities of pyrazolo[3,4-g]quinoxaline derivatives” (Eur J Med Chem, 2010).
Activity calls are given as the source filed them. The rule behind the calls is not given here.

How the values were obtained:
[1] = target: Serine/threonine-protein kinase pim-3 (Homo sapiens) (UniProt Q86V86); assay: Inhibition of Pim3 assessed as residual enzyme activity at 1 uM
[2] = target: Serine/threonine-protein kinase pim-2 (Homo sapiens) (UniProt Q9P1W9); assay: Inhibition of Pim2 assessed as residual enzyme activity at 10 uM
[3] = target: Serine/threonine-protein kinase pim-1 (Homo sapiens) (UniProt P11309); assay: Inhibition of Pim1 assessed as residual enzyme activity at 1 uM
DU-145 [4] = assay: Antiproliferative activity against human DU145 cells assessed as inhibition of cell proliferation at 10 uM after 48 hrs by resazurin reduction test; type: functional; conditions: DU-145, 48 h
[5] = target: Serine/threonine-protein kinase pim-1 (Homo sapiens) (UniProt P11309); assay: Inhibition of Pim1 assessed as residual enzyme activity at 10 uM
PA-1 [6] = assay: Antiproliferative activity against human PA1 cells assessed as inhibition of cell proliferation at 10 uM after 48 hrs by resazurin reduction test; type: functional; conditions: PA-1, 48 h
Method in brief: (§1)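 PA1 and PC3 screen: cells at 5×10^3/well adhered 16 h, then were treated 48 h continuously at 1 and 10 µM from a 20 mM DMSO stock. Growth inhibition was scored by resazurin reduction (25 µg/mL, 1 h, 37 °C; fluorescence ex 530/em 590 nm) relative to control wells after blank subtraction.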

[7] = target: Serine/threonine-protein kinase pim-3 (Homo sapiens) (UniProt Q86V86); assay: Inhibition of Pim3 assessed as residual enzyme activity at 10 uM
[8] = Antiproliferative activity against human Fibroblast assessed as inhibition of cell proliferation at 10 uM after 48 hrs by resazurin reduction test; type: cell-based; conditions: human fibroblasts
[9] = target: Serine/threonine-protein kinase pim-2 (Homo sapiens) (UniProt Q9P1W9); assay: Inhibition of Pim2 assessed as residual enzyme activity at 1 uM
PC-3 [10] = assay: Antiproliferative activity against human PC3 cells assessed as inhibition of cell proliferation at 10 uM after 48 hrs by resazurin reduction test; type: functional; conditions: PC-3, 48 h; method in brief: as §1
PA-1 [11] = assay: Antiproliferative activity against human PA1 cells after 48 hrs by resazurin reduction test; type: functional, cell-based; conditions: PA-1, 48 h
Method in brief: (§2)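 Cells grown as monolayers in MEM with Earle's salts, 10% FCS, pyruvate, non-essential amino acids and gentamicin at 37 °C, 5% CO2. 5×10^3 cells/well adhered 16 h, then had 48 h continuous exposure to drug from a 20 mM DMSO stock. Resazurin (25 µg/mL, 1 h, 37 °C) was read by fluorescence (ex 530/em 590 nm). IC50 came from blank-corrected survival % vs control wells.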

[12] = Antiproliferative activity against human Fibroblast after 48 hrs by resazurin reduction test; type: cell-based; method in brief: as §2
PC-3 [13] = assay: Antiproliferative activity against human PC3 cells after 48 hrs by resazurin reduction test; type: functional, cell-based; conditions: PC-3, 48 h; method in brief: as §2
DU-145 [14] = assay: Antiproliferative activity against human DU145 cells after 48 hrs by resazurin reduction test; type: functional, cell-based; conditions: DU-145, 48 h; method in brief: as §2

Chain of Serine/threonine-protein kinase pim-1 (Homo sapiens) (P11309 whole entry, looked up): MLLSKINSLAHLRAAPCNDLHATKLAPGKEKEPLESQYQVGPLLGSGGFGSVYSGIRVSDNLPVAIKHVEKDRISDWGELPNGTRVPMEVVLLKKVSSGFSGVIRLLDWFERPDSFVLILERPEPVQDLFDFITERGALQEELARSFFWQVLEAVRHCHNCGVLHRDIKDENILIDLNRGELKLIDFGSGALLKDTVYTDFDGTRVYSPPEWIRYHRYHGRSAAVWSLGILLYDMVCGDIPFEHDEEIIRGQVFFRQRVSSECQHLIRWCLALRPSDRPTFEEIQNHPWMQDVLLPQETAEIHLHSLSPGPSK
Chain of Serine/threonine-protein kinase pim-2 (Homo sapiens) (Q9P1W9 whole entry, looked up): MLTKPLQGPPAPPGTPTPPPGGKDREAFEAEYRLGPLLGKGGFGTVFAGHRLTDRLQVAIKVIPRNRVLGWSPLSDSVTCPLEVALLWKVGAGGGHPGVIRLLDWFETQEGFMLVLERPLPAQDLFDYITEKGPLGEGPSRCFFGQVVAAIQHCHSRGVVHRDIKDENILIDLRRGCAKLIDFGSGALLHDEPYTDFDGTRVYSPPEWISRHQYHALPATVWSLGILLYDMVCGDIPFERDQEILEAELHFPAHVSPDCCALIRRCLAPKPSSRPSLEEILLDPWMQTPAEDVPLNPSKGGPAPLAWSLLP

| Activity [1] | Activity [2] | Activity [3] | Activity [5] | Activity [7] | Activity [9] | IC50 (PC-3 [13]) | IC50 (DU-145 [14]) | SMILES | inhibition at 10 µM (DU-145 [4]) | inhibition at 10 µM (PA-1 [6]) | inhibition at 48 h, 10 µM [8] | inhibition at 10 µM (PC-3 [10]) | IC50 (PA-1 [11]) | IC50 [12] |
| --- | --- | --- | --- | --- | --- | --- | --- | --- | --- | --- | --- | --- | --- | --- |
| 83% | 78% | 96% | 71% | 43% | inactive |  |  | CC1(C)[C@H]2CC[C@]1(C)c1nc3cc4[nH]ncc4cc3nc12 | < 50% | < 50% | < 50% | < 50% |  |  |
| 69% | inactive | 95% | 59% | 32% | inactive |  |  | Nc1cc2cn[nH]c2cc1N | < 50% | < 50% | < 50% | < 50% |  |  |
| 95% | 76% | 88% | 45% | 37% | 82% |  |  | CC1(C)[C@@H]2CC[C@@]1(C)c1nc3cc4cn[nH]c4cc3nc12 | < 50% | < 50% | < 50% | < 50% |  |  |
| 81% | inactive | 95% | 66.6% | 46.4% | inactive |  |  | c1n[nH]c2cc3nc4c(nc3cc12)CCC4 | < 50% | < 50% | < 50% | < 50% |  |  |
| 84% | inactive | 89% | 49% | 31% | inactive | > 50 µM | > 50 µM | CCc1nc2cc3cn[nH]c3cc2nc1CC |  |  |  |  | 6.5 µM | > 50 µM |

Continued, compound first:

| SMILES | Activity [1] | Activity [2] | Activity [3] | Activity [5] | Activity [7] | Activity [9] | IC50 (PC-3 [13]) | IC50 (DU-145 [14]) | inhibition at 10 µM (DU-145 [4]) | inhibition at 10 µM (PA-1 [6]) | inhibition at 48 h, 10 µM [8] | inhibition at 10 µM (PC-3 [10]) | IC50 (PA-1 [11]) | IC50 [12] |
| --- | --- | --- | --- | --- | --- | --- | --- | --- | --- | --- | --- | --- | --- | --- |
| c1ccc(C2Cc3nc4cc5cn[nH]c5cc4nc3C2)cc1 (racemic) | 95% | inactive | inactive | 83% | 79% | inactive | > 50 µM | 35 µM |  |  |  |  | 4.1 µM | > 50 µM |
| c1n[nH]c2cc3nc4c(nc3cc12)CCCC4 | 58% | inactive | 90% | 55.1% | 19.7% | inactive | > 50 µM | > 50 µM |  |  |  |  | 16 µM | > 50 µM |
| CC1Cc2nc3cc4cn[nH]c4cc3nc2C1C (racemic) | 73% | inactive | inactive | 69% | 33% | inactive | > 50 µM | > 50 µM |  |  |  |  | 4.7 µM | > 50 µM |
| CC1Cc2nc3cc4[nH]ncc4cc3nc2C1C (racemic) | 72% | inactive | 88.5% | 59% | 44% | inactive | > 50 µM | > 50 µM |  |  |  |  | 6.1 µM | > 50 µM |
